# Results: PubChem BioAssay
# Calls of active or inactive are those of the source.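 How the source made its calls, unless noted: active means viability at or under a set limit in both replicates, limit being median viability minus 3 SD (cut at about 48% in these data, passing the limit was not always enough); inconclusive means at or under the limit in just one replicate; inactive means at or above the limit in both replicates.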
# What was measured:
# [1] = reducers of endogenous Her2 protein level, primary screen, SKBR3 breast tumor cells, AlphaScreen, ATP viability (AID 461;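 active means Her2 level under about 52% in both replicate screens, with viability over 70% of control, limit read from the data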;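 on Her2 level: lower value means less Her2 protein in the cells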;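 on viability: percent of carrier control wells set as 100% viability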); details: 18-24 h, measured here: SKBR3 viability, ATP luminescence, at 10 µM
# [2] = molecular target: Receptor tyrosine-protein kinase erbB-2 (Homo sapiens) (UniProt P04626); test: as above; details: 18-24 h, at 10 µM, stronger effect = lower value
# [3] = SK-BR-3 cell growth inhibitors, pilot screen, 24 h, human (AID 572;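 active means viability at or below 10% of carrier control in both of two separate runs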;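 further: compound exposure lasted between 18 and 24 h rather than exactly 24 h; 100% = carrier-treated control wells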); details: SK-BR-3 viability, CellTiter-Glo luminescence, at 10 µM, stronger effect = lower value
# [4] = HUVEC growth inhibition – cell-based, human, primary screen (AID 575;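 active means viability at or below 30% in both replicate assays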;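 further: 100% = median of untreated cell wells with 0.1% DMSO on each plate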); details: HUVEC proliferation, CellTiter-Glo luminescence, 72 h; at 10 µM; stronger effect = lower value
# How it was run: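 Assay system: Primary human umbilical vein endothelial cells | Quantity: 1250 cells per well | Medium: Supplemented EBM, 2% fetal bovine serum | Detection: CellTiter-Glo luminescence measuring cellular ATP | Read-out: % viability vs DMSO wells | Plate: Collagen-coated 384-well format | Times: 72 h exposure, 37 °C, 5% CO2, 30 min RT equilibration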
# [5] = growth inhibitors of H69AR lung tumor, primary screen, human, duplicate replicates (AID 580); details: H69AR lung tumor cells viability, ATP luminescence, 72 h; at 10 µM; stronger effect = lower value;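 further: 100% = mean luminescence of untreated wells and 0% = no signal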
# [6] = reversal of MRP1-mediated doxorubicin resistance, pilot screen, H69AR cells, doxorubicin co-treatment (AID 601;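 active means viability loss from added drug above about 55%, and viability with drug at most 40%, in both replicates, limit read from the data, passing the limit was not always enough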); details: CellTiter-Glo, 72 h, at 10 µM; for differential viability (reversal): stronger effect = higher value
# [7] = 384-well plate pilot, post-Golgi transport modulator project, inhibition of yeast transport mutant growth (AID 636; in the data active means inhibition above about 31%); details: absorbance 615 nm, about 18 h, stronger effect = higher value
# [8] = growth suppression of yeast trafficking mutant, preliminary HTS, modulators of trafficking downstream of Golgi apparatus project, 1536-format plate, OD 615 nm (AID 637; in the data active means inhibition above about 30%); details: yeast transport mutant growth, absorbance 615 nm, 18 h; stronger effect = higher value
# [9] = H69AR cells + 2 uM doxorubicin, measured here: viability with 2 uM doxorubicin, stronger effect = lower value
# [10] = H69AR cells, compound alone cytotoxicity
# Receptor tyrosine-protein kinase erbB-2 (Homo sapiens), sequence (P04626 whole entry, looked up): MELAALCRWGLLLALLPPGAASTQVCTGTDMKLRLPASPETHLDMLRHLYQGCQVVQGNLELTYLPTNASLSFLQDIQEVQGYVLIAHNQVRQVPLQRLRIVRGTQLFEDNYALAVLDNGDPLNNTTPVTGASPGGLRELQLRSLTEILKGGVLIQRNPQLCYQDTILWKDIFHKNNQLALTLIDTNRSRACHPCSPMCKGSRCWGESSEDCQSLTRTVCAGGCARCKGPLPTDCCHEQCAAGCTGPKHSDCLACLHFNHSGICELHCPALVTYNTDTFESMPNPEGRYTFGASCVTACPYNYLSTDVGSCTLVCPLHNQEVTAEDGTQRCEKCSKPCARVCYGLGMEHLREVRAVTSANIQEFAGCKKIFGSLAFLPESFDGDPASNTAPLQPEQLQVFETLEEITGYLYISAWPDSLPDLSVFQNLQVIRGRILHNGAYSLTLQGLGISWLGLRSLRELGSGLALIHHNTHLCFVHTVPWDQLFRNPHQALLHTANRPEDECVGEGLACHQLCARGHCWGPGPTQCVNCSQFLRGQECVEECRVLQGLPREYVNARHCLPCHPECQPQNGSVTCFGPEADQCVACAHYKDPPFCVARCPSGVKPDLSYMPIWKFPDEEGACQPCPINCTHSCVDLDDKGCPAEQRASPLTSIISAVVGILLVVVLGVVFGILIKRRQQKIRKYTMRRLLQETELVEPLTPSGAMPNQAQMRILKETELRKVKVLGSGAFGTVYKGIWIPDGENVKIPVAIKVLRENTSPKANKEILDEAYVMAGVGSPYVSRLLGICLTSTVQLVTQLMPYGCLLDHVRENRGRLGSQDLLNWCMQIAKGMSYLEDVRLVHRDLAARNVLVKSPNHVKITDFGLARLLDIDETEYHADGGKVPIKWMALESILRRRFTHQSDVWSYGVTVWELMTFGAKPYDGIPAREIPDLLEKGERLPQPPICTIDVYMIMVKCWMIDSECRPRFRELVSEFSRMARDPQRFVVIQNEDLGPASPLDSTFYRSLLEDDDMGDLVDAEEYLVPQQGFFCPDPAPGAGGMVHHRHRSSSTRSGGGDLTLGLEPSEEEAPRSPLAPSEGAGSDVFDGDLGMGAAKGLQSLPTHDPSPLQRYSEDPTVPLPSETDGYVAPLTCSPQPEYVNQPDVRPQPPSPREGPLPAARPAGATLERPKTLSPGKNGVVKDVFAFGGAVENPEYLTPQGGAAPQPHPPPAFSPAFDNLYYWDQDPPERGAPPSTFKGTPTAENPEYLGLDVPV
compound,measurement,setting,value
CCn1nnnc1NCc1cccn1C,viability,[1],88%
same,Her2 level,[2],83% (inactive)
same,viability,[3],88% (inactive)
same,viability,[4],105% (inactive)
same,viability,[5],95.9% (inactive)
same,differential viability (reversal),[6]; H69AR cells + 2 uM doxorubicin,3.54% (inactive)
same,viability,[6]; [9],92.4%
same,viability,[6]; [10],95.9%
same,inhibition,[7],-4.27% (inactive)
same,inhibition,[8],2.3% (inactive)
COc1cc(C(=O)Nc2ccc(-n3cnnn3)c(C)c2)cc(OC)c1OC,viability,[1],105%
same,Her2 level,[2],95.5% (inactive)
same,viability,[3],105% (inactive)
same,viability,[4],99.8% (inactive)
same,viability,[5],74% (inactive)
same,differential viability (reversal),[6]; H69AR cells + 2 uM doxorubicin,-24.8% (inactive)
same,viability,[6]; [9],98.8%
same,viability,[6]; [10],74%
same,inhibition,[7],-2.08% (inactive)
same,inhibition,[8],-7.3% (inactive)
Cc1cc(C(=O)NCCN2CCCCC2C)n(-c2ccccc2)n1 (stereo not given),viability,[1],87.5%
same,Her2 level,[2],116% (inactive)
same,viability,[3],87.5% (inactive)
same,viability,[4],92.3% (inactive)
same,viability,[5],92.6% (inactive)
same,differential viability (reversal),[6]; H69AR cells + 2 uM doxorubicin,3.49% (inactive)
same,viability,[6]; [9],89.1%
same,viability,[6]; [10],92.6%
same,inhibition,[7],-2.8% (inactive)
same,inhibition,[8],-3.77% (inactive)
Cc1ccccc1CN1CCNC1=O,viability,[1],114%
same,Her2 level,[2],80% (inactive)
same,viability,[3],114% (inactive)
same,viability,[4],88.3% (inactive)
same,viability,[5],90.8% (inactive)
same,differential viability (reversal),[6]; H69AR cells + 2 uM doxorubicin,8.97% (inactive)
same,viability,[6]; [9],81.9%
same,viability,[6]; [10],90.8%
same,inhibition,[7],-3.16% (inactive)
same,inhibition,[8],6.61% (inactive)
CCC(C(=O)O)n1c(C(F)(F)F)nc2ccccc21 (stereo not given),viability,[1],105%
same,Her2 level,[2],116% (inactive)
same,viability,[3],105% (inactive)
same,viability,[4],105% (inactive)
same,viability,[5],103% (inactive)
same,differential viability (reversal),[6]; H69AR cells + 2 uM doxorubicin,3.27% (inactive)
same,viability,[6]; [9],99.3%
same,viability,[6]; [10],103%
same,inhibition,[7],-5.62% (inactive)
same,inhibition,[8],0% (inactive)
O=C(OCc1nnc(-c2ccc(Cl)cc2)o1)c1ccc(=O)n(Cc2ccccc2)n1,viability,[1],84.5%
same,Her2 level,[2],84.5% (inactive)
same,viability,[3],84.5% (inactive)
same,viability,[4],102% (inactive)
same,viability,[5],95.1% (inactive)
same,differential viability (reversal),[6]; H69AR cells + 2 uM doxorubicin,13.1% (inactive)
same,viability,[6]; [9],82.1%
same,viability,[6]; [10],95.1%
same,inhibition,[7],-4.81% (inactive)
same,inhibition,[8],-9% (inactive)
Cc1cccc(N2CCN(C(=O)c3cc4c(=O)[nH]c5ccccc5c4n3C)CC2)c1C,viability,[1],72.5%
same,Her2 level,[2],57.5% (inactive)
same,viability,[3],72.5% (inactive)
same,viability,[4],65.5% (inactive)
same,viability,[5],95.9% (inactive)
same,differential viability (reversal),[6]; H69AR cells + 2 uM doxorubicin,13% (inactive)
same,viability,[6]; [9],82.9%
same,viability,[6]; [10],95.9%
same,inhibition,[7],-3.33% (inactive)
same,inhibition,[8],11% (inactive)
